Reference: ChEMBL document CHEMBL3616409, “Optimization of a small molecule probe that restores e-cadherin expression” (Bioorg Med Chem Lett, 2015)

Legend:
[1] = Restoration of e-cadherin expression in human SW620 cells by in-cell-western assay; type: functional, cell-based; details: SW-620
[2] = Fraction unbound in human; type: ADME, organism-based; details: in vivo
Cytochrome P450 1A2 = target: T1, Cytochrome P450 1A2 (Homo sapiens, UniProt P05177); experiment: Inhibition of CYP1A2 (unknown origin); type: ADME
T1 sequence (P05177 whole entry): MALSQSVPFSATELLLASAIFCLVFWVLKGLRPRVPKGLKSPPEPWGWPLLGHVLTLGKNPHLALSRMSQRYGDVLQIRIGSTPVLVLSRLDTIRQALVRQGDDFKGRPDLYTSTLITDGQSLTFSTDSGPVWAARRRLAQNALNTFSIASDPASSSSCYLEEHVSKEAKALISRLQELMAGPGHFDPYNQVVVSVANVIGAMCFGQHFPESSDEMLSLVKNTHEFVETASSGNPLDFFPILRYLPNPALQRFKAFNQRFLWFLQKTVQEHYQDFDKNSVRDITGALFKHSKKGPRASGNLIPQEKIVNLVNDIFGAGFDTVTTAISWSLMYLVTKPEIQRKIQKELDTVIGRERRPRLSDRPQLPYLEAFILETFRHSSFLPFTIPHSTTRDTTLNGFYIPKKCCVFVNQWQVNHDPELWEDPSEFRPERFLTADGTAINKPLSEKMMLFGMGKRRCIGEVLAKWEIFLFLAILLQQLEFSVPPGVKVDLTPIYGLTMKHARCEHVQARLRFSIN
How it was run: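 CYP1A2 was assessed in a P450 isozyme panel with 3A4, 2C9 and 2D6. The compound was tested at 30 μM, and the value is reported as a threshold relative to that concentration.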

Cytochrome P450 3A4 = Cytochrome P450 3A4 (Homo sapiens, UniProt P08684); experiment: Inhibition of CYP3A4 (unknown origin); type: ADME
Chain of Cytochrome P450 3A4 (P08684 whole entry): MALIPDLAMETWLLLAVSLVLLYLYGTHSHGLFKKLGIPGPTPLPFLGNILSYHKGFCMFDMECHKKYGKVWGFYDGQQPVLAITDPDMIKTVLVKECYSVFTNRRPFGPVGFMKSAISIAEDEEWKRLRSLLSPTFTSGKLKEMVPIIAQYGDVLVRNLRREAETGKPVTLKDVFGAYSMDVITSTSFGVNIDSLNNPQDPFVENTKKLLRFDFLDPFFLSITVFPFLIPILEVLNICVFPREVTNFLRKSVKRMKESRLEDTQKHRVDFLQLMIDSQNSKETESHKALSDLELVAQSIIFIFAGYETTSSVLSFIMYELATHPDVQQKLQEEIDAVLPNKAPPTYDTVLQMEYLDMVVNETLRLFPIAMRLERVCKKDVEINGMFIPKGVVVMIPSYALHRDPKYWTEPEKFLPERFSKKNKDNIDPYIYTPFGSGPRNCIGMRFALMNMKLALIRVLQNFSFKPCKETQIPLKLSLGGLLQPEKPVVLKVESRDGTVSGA

[3] = Fraction unbound in rat; type: ADME, organism-based; details: in vivo
[4] = Restoration of e-cadherin expression in human SW620 cells at 10 uM by in-cell-western assay relative to control; type: functional, cell-based; details: SW-620
How it was run: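 In-Cell-Western immunofluorescence read-out of e-cadherin in SW620 colon carcinoma cells after treatment at 10 μM; value is average fold change from two assessments.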

Cytochrome P450 2D6 = Cytochrome P450 2D6 (Homo sapiens, UniProt P10635); experiment: Inhibition of CYP2D6 (unknown origin); type: ADME
Chain of Cytochrome P450 2D6 (P10635 whole entry): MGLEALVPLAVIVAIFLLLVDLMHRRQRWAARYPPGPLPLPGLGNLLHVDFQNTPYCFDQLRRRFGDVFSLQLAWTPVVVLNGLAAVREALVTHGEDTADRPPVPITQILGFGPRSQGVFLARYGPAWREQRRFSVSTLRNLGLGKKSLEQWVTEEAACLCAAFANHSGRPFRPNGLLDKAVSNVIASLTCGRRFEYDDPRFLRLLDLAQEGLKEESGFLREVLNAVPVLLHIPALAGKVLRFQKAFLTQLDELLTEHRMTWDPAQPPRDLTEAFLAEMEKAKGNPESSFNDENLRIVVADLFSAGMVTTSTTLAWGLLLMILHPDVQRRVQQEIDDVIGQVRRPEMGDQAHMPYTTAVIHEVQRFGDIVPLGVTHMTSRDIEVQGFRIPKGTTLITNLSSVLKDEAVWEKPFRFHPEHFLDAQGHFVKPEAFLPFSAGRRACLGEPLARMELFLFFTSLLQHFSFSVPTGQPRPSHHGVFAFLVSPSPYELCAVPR

[5] = Half life in Sprague-Dawley rat at 1 mg/kg, iv; type: ADME, organism-based; details: in vivo
How it was run: (§1)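 Single 1 mg/kg intravenous dose in male Sprague-Dawley rats; clearance and half-life from plasma pharmacokinetics.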

[6] = Intrinsic clearance in mouse microsomes; type: ADME, Microsome
[7] = Intrinsic clearance in human microsomes; type: ADME, Microsome
[8] = Fraction unbound in mouse; type: ADME, organism-based; details: in vivo
Rattus norvegicus = experiment: Clearance in Sprague-Dawley rat at 1 mg/kg, iv; type: ADME, organism-based; details: in vivo; how it was run: as §1
[9] = Intrinsic clearance in rat microsomes; type: ADME, Microsome
Cytochrome P450 2C9 = Cytochrome P450 2C9 (Homo sapiens, UniProt P11712); experiment: Inhibition of CYP2C9 (unknown origin); type: ADME
Chain of Cytochrome P450 2C9 (P11712 whole entry): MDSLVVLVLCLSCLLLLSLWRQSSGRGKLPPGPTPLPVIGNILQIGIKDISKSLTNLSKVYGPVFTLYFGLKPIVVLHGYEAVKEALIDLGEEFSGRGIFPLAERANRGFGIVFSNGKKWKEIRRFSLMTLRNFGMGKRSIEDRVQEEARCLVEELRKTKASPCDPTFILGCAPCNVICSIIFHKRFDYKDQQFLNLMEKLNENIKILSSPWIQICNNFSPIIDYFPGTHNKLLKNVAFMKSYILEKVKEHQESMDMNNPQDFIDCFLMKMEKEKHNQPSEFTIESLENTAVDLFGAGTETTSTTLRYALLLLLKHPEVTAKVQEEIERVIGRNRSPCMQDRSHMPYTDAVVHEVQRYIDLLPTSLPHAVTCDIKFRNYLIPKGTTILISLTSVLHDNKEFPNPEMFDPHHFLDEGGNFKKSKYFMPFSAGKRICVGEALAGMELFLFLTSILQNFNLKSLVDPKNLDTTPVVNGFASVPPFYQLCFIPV

SMILES	EC50 [1]	fold change (FC) [4]	further results
O=C(Cc1ccccc1O)NCCCNC(=O)c1cc(-c2ccccc2)on1	3.7 µM	–	–
O=C(NCCCCNC(=O)c1cccnc1O)c1cc(-c2ccccc2)on1	–	5.23	Fu [2]: 0.01; IC50 (Cytochrome P450 1A2): > 30 µM; IC50 (Cytochrome P450 3A4): > 30 µM; Fu [3]: 0.11; IC50 (Cytochrome P450 2D6): > 30 µM; half-life [5]: 7.6 h; clearance [6]: 180 mL/min/kg; clearance [7]: 0 mL/min/kg; Fu [8]: 0.19; clearance (Rattus norvegicus): 18 mL/min/kg; clearance [9]: 33 mL/min/kg; IC50 (Cytochrome P450 2C9): > 30 µM
Cc1ncc(CNCCCNC(=O)c2cc(-c3ccccc3)on2)o1	–	1.5	–
O=C(NCCCCNC(=O)c1c[nH]c2ccccc12)c1cc(-c2ccccc2)on1	–	2.39	–
[N-]=[N+]=Nc1ccnc(NCCCNC(=O)c2cc(-c3ccccc3)on2)n1	5.3 µM	–	–
O=C(NCCCNC(=O)c1cc(-c2ccccc2)on1)c1ccncc1	8.8 µM	–	–
O=C(NCCCCNC(=O)c1cc(-c2ccccc2)on1)c1ccc(O)c(O)c1	–	2.69	–
Cc1c(C(=O)NCCCCc2ccncc2)nn(C)c1-c1ccccc1	–	0.75	–
O=C(NCCCCNC(=O)c1cc(-c2ccccc2)on1)c1cscn1	–	3.7	–
O=C(NCCCNC(=O)c1nccs1)c1cc(-c2ccccc2)on1	4.8 µM	–	–
O=C(NCCCNCc1cccnc1)c1cc(-c2ccccc2)on1	–	3.06	–
O=C(NCCCNCc1ccccc1O)c1cc(-c2ccccc2)on1	–	3.59	–
O=C(NCCCNCc1ccc(O)cc1O)c1cc(-c2ccccc2)on1	–	2.33	–
O=C(NCCCNC(=O)c1cc(-c2ccccc2)on1)c1cccnc1	–	3.05	–
O=C(NCCCCNC(=O)c1cc(-c2ccccc2)on1)c1cocn1	–	3.35	–
Cn1nc(C(=O)NCCCCc2ccncc2)cc1-c1ccccc1	–	1.38	–
Nc1cncc(C(=O)NCCCCNC(=O)c2cc(-c3cccs3)on2)n1	5.6 µM	–	–
O=C(NCCCCNC(=O)c1ccc(Cl)o1)c1cc(-c2ccccc2)on1	4.6 µM	–	–
O=C(NCCCNCc1c[nH]c2ccccc12)c1cc(-c2ccccc2)on1	–	1.44	–
CC(=O)n1cc(CNCCCNC(=O)c2cc(-c3ccccc3)on2)c2ccccc21	15 µM	–	–

SMILES	EC50 [1]	fold change (FC) [4]	further results
O=C(NCCCNC(=O)c1n[nH]c2ccccc12)c1cc(-c2ccccc2)on1	–	1.62	–
O=C(NCCCNCc1c[nH]c2ncccc12)c1cc(-c2ccccc2)on1	–	1.67	–
O=C(NCCCn1ccnc1)c1noc2ccccc12	–	1.21	–
N#Cc1ccnc(NCCCNC(=O)c2cc(-c3ccccc3)on2)c1	12 µM	–	–
O=C(NCCCCNC(=O)c1cc(-c2ccccc2)on1)c1cccnc1	7.1 µM	–	–
O=C(NCCCNC(=O)c1cc(-c2ccccc2)[nH]n1)c1ccncc1	–	1.29	–
O=C(Cc1c[nH]c2ccccc12)NCCCCNC(=O)c1cc(-c2ccccc2)on1	12.6 µM	–	–
O=C(NCCCNC(=O)c1cc(Br)ccc1O)c1cc(-c2ccccc2)on1	–	2.43	–
O=C(NCCCNCc1ccccn1)c1cc(-c2ccccc2)on1	–	2.52	–
O=C(NCCCCc1ccncc1)c1cc(-c2ccco2)on1	4.7 µM	–	–
O=C(NCCCN1CCOCC1)c1n[nH]c2ccccc12	–	0.63	–
O=C(NCCCNCc1ccc(O)c(O)c1)c1cc(-c2ccccc2)on1	–	1.54	–
Cc1cc(CNCCCNC(=O)c2cc(-c3ccccc3)on2)on1	–	3.4	–
O=C(NCCCCNC(=O)c1cccs1)c1cc(-c2cccs2)on1	–	3.04	–
O=C(NCCCCNC(=O)c1cc(I)ccc1O)c1cc(-c2ccccc2)on1	–	2.43	–
CC(CNC(=O)c1cc(-c2cccs2)on1)c1ccncc1 (stereo unspecified)	–	0.32	–
COc1cncc(CNCCCNC(=O)c2cc(-c3ccccc3)on2)c1	–	3.58	–
Cc1ccc(C(=O)NCCCCNC(=O)c2cc(-c3ccccc3)on2)c(O)n1	5.6 µM	–	–
O=C(NCCCCNC(=O)c1cc(-c2cccs2)on1)c1cccnc1	5 µM	–	–
